Key:
[1] = system: MCF7; experiment: Cytotoxicity in human MCF-7 cells assessed as growth inhibition incubated for 24 hrs by MTT assay; format: functional, cell-based; conditions: MCF7, 24 h
Procedure, shortened: (§1)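 Cells were grown in RPMI 1640 with 10% FBS at 37 °C and 10% CO2, seeded at 6×10^3 cells/well. Exposure was 24 h, with viability by MTT, in triplicate cultures. IC50 was reported as mean ± SD.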

[2] = system: WI-38; experiment: Cytotoxicity in human W138 cells assessed as growth inhibition incubated for 24 hrs by MTT assay; format: cell-based; conditions: WI-38, 24 h; procedure, shortened: as §1
[3] = system: HT-29; experiment: Cytotoxicity in human HT-29 cells assessed as growth inhibition incubated for 24 hrs by MTT assay; format: functional, cell-based; conditions: HT-29, 24 h; procedure, shortened: as §1
[4] = system: HepG2; experiment: Cytotoxicity in human HePG2 cells assessed as growth inhibition incubated for 24 hrs by MTT assay; format: functional, cell-based; conditions: HepG2, 24 h; procedure, shortened: as §1
[5] = system: HeLa; experiment: Cytotoxicity in human HeLa cells assessed as growth inhibition incubated for 24 hrs by MTT assay; format: functional, cell-based; procedure, shortened: as §1
[6] = system: A549; experiment: Cytotoxicity in human A549 cells assessed as growth inhibition incubated for 24 hrs by MTT assay; format: functional, cell-based; conditions: A549, 24 h; procedure, shortened: as §1
[7] = Induction of H2S generation assessed as half life at 150 uM incubated at 37 degC and pH 7.4 by fluorescence spectrophotometry; format: functional
Procedure, shortened: (§2)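 Donor at 150 µM final, mixed with 200 µM sulfonyl-azide fluorescent probe in buffer/acetonitrile (1:9) at set pH. Cuvette held in a water bath at 22 °C or 37 °C, with fluorescence read three times at intervals. H2S was quantified from a Na2S standard curve (0–200 µM, probe 200 µM).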

[8] = Induction of H2S generation assessed as half life at 150 uM incubated at 22 degC and pH 8 by fluorescence spectrophotometry; format: functional; procedure, shortened: as §2
[9] = Induction of H2S generation assessed as Cmax at 150 uM incubated at 37 degC and pH 5 by fluorescence spectrophotometry; format: functional; procedure, shortened: as §2
[10] = Induction of H2S generation assessed as Cmax at 150 uM incubated at 22 degC and pH 1.2 by fluorescence spectrophotometry; format: functional; procedure, shortened: as §2
[11] = Induction of H2S generation assessed as Cmax at 150 uM incubated at 22 degC and pH 8 by fluorescence spectrophotometry; format: functional; procedure, shortened: as §2
[12] = Induction of H2S generation assessed as Cmax Induction of H2S generation assessed as Cmax at 150 uM incubated at 37 degC and pH 8 by fluorescence spectrophotometry; format: functional; procedure, shortened: as §2
[13] = Induction of H2S generation assessed as half life at 150 uM incubated at 37 degC and pH 5 by fluorescence spectrophotometry; format: functional; procedure, shortened: as §2
[14] = Induction of H2S generation assessed as Cmax at 150 uM incubated at 22 degC and pH 7.4 by fluorescence spectrophotometry; format: functional; procedure, shortened: as §2
[15] = Induction of H2S generation assessed as Cmax at 150 uM incubated at 22 degC and pH 5 by fluorescence spectrophotometry; format: functional; procedure, shortened: as §2
[16] = Induction of H2S generation assessed as half life at 150 uM incubated at 22 degC and pH 1.2 by fluorescence spectrophotometry; format: functional; procedure, shortened: as §2
[17] = Induction of H2S generation assessed as half life at 150 uM incubated at 22 degC and pH 7.4 by fluorescence spectrophotometry; format: functional; procedure, shortened: as §2
[18] = Induction of H2S generation assessed as half life at 150 uM incubated at 22 degC and pH 5 by fluorescence spectrophotometry; format: functional; procedure, shortened: as §2
[19] = Induction of H2S generation assessed as half life at 150 uM incubated at 37 degC and pH 8 by fluorescence spectrophotometry; format: functional; procedure, shortened: as §2
[20] = Induction of H2S generation assessed as Cmax at 150 uM incubated at 37 degC and pH 1.2 by fluorescence spectrophotometry; format: functional; procedure, shortened: as §2
[21] = Induction of H2S generation assessed as Cmax Induction of H2S generation assessed as Cmax at 150 uM incubated at 37 degC and pH 7.4 by fluorescence spectrophotometry; format: functional; procedure, shortened: as §2
[22] = Induction of H2S generation assessed as half life at 150 uM incubated at 37 degC and pH 1.2 by fluorescence spectrophotometry; format: functional; procedure, shortened: as §2

Row | Structure (SMILES) | IC50 [1] [µM] | IC50 [2] [µM] | IC50 [3] [µM] | IC50 [4] [µM] | IC50 [5] [µM] | IC50 [6] [µM] | T1/2 [7] [min] | T1/2 [8] [min] | Cmax [9] [µM] | Cmax [10] [µM] | Cmax [11] [µM] | Cmax [12] [µM] | T1/2 [13] [min] | Cmax [14] [µM] | Cmax [15] [µM] | T1/2 [16] [min] | T1/2 [17] [min] | T1/2 [18] [min] | T1/2 [19] [min] | Cmax [20] [µM] | also measured
1 | O=c1[nH]cc(F)c(=O)[nH]1 [FLUOROURACIL] | 136 | 202 | 146 | 112 | 120 | 104 |  |  |  |  |  |  |  |  |  |  |  |  |  |  | 
2 | CC(C)[C@H](NP(O)(=S)c1ccccc1)C(=O)O (some centres not stated) | 542 | 546 | 602 | 690 | 809 | 294 | 2.84 | 4.42 | 126 | 121 | 122 | 124 | 2.25 | 122 | 122 | 2.13 | 3.11 | 2.42 | 3.62 | 125 | Cmax [21]: 125 µM; T1/2 [22]: 1.55 min
3 | O=C(O)[C@H](Cc1ccccc1)NP(O)(=S)c1ccccc1 (some centres not stated) | 663 | 690 | 542 | 671 | 712 | 237 | 2.61 | 4.58 | 129 | 122 | 120 | 127 | 2.33 | 122 | 121 | 2.37 | 3.54 | 2.71 | 4.7 | 129 | Cmax [21]: 128 µM; T1/2 [22]: 1.53 min
4 | CC[C@H](C)[C@H](NP(O)(=S)c1ccccc1)C(=O)O (some centres not stated) | 601 | 658 | 782 | 604 | 972 | 236 | 2.91 | 4.04 | 123 | 119 | 117 | 122 | 2.72 | 117 | 117 | 2.04 | 3.65 | 2.87 | 4.17 | 123 | Cmax [21]: 123 µM; T1/2 [22]: 1.53 min
5 | S=P1(c2ccccc2)OCCO1 | 748 | 381 | 882 | 804 | 679 | 679 | 25.9 | 26.5 | 35.7 | 28.4 | 27.5 | 35.7 | 27.9 | 27.7 | 27.9 | 25.4 | 26.6 | 25.1 | 25 | 35.7 | Cmax [21]: 29.1 µM; T1/2 [22]: 25.8 min
6 | S=P1(c2ccccc2)NCCCN1 | 850 | 381 | 600 | 801 | 793 | 876 | 27.1 | 29 | 35.5 | 27 | 27.1 | 35.7 | 29.6 | 27.2 | 27.2 | 29.2 | 27.5 | 29.8 | 28.4 | 35.7 | T1/2 [22]: 27.8 min
7 | S=P1(c2ccccc2)NCCN1 | 713 | 958 | 780 | 657 | 968 | 641 | 31.1 | 30 | 35.4 | 28.5 | 28.3 | 34.8 | 32.9 | 28.4 | 28.4 | 32.5 | 30.9 | 31.1 | 31.6 | 35.7 | Cmax [21]: 29.9 µM; T1/2 [22]: 31.2 min

— ChEMBL document CHEMBL4665656, “Toxicity, bioactivity, release of HS in vivo and pharmaco-kinetics of HS-donors with thiophosphamide structure” (Eur J Med Chem, 2019)
